Assay results reported in ChEMBL document CHEMBL1126849, “Synthesis of A-ring fluorinated derivatives of (17 alpha,20E/Z)-[125I]iodovinylestradiols: effect on receptor binding and receptor-mediated target tissue uptake” (J Med Chem, 1993).

How the values were obtained:
Details in all cases: in vivo
Rattus norvegicus [1] = assay: Biodistribution in thyroid of Immature Female rat after 12 hour administration of 3 micro Ci (111 kBq) in the absence of 60 microg estradiol; type: ADME, organism-based, Thyroid gland
Summary of the method: (§1)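 Immature female Long Evans rats (21–24 days, 45–70 g), three to five per group, given 125I-labeled steroid (3 μCi, 111 kBq) by lateral tail vein without anesthesia. Vehicle: ethanol diluted in saline with 1% Tween-80, final ethanol 9%, 0.22 μm filtered. +E2 groups received 60 μg unlabeled estradiol co-injected. Killed under ether at set times; tissues KCl-washed, blotted, weighed, gamma counted; %ID/g, mean with SE.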

Rattus norvegicus [2] = assay: Biodistribution in thyroid of Immature Female rat after 1 hr administration of 3 micro Ci (111 kBq) in the absence of 60 microg estradiol; type: ADME, organism-based, Thyroid gland; summary of the method: as §1
Rattus norvegicus [3] = assay: Biodistribution in thyroid of Immature Female rat after 5 hour administration of 3 micro Ci (111 kBq) in the absence of 60 microg estradiol; type: ADME, organism-based, Thyroid gland; summary of the method: as §1
Rattus norvegicus [4] = assay: Biodistribution in blood of Immature Female rat after 1 hr administration of 3 micro Ci (111 kBq) in the presence of (+E2); type: ADME, organism-based
Summary of the method: (§2)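 Immature female Long Evans rats (21–24 days, 45–70 g), unanesthetized in retention cages, given 3 µCi (111 kBq) 125I-labeled steroid i.v. via lateral tail vein. Vehicle was ethanol diluted in saline containing 1% Tween-80, giving 9% ethanol final. The blocking group received 60 µg unlabeled estradiol co-injected. Rats were killed under ether by axillary bleeding, and tissues were KCl-washed and gamma-counted. Data are %ID/g, mean ± SE, n=3–5.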

Rattus norvegicus [5] = assay: Biodistribution in blood of Immature Female rat after 3 hour administration of 3 micro Ci (111 kBq) in the absence of 60 microg estradiol; type: ADME, organism-based; summary of the method: as §2
Rattus norvegicus [6] = assay: Biodistribution in blood of Immature Female rat after 5 hour administration of 3 micro Ci (111 kBq) in the absence of 60 microg estradiol; type: ADME, organism-based; summary of the method: as §2
Rattus norvegicus [7] = assay: Biodistribution in fat of Immature Female rat after 12 hour administration of 3 micro Ci (111 kBq) in the absence of 60 microg estradiol; type: ADME, organism-based, Adipose tissue; summary of the method: as §2
Rattus norvegicus [8] = assay: Biodistribution in fat of Immature Female rat after 1 hr administration of 3 micro Ci (111 kBq) in the presence of (+E2); type: ADME, organism-based, Adipose tissue; summary of the method: as §2
Rattus norvegicus [9] = assay: Biodistribution in fat of Immature Female rat after 5 hour administration of 3 micro Ci (111 kBq) in the absence of 60 microg estradiol; type: ADME, organism-based, Adipose tissue; summary of the method: as §2
Rattus norvegicus [10] = assay: Biodistribution in uterus of Immature Female rat after 12 hour administration of 3 micro Ci (111 kBq) in the absence of 60 microg estradiol; type: ADME, organism-based
Summary of the method: (§3)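 Immature female Long Evans rats (21–24 days, 45–70 g), 3–5 per group, unanesthetized in retention cages, given 3 μCi (111 kBq) 125I-labeled steroid by lateral tail vein. Vehicle: ethanol diluted with saline containing 1% Tween-80, final ethanol 9%. +E2 group co-injected 60 μg unlabeled estradiol (1 h only). Killed under ether; tissues KCl-washed, weighed, gamma-counted. Output: %ID/g (mean, SE) and uterus to blood or nontarget (muscle, spleen, lungs) ratios.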

Rattus norvegicus [11] = assay: Biodistribution in uterus of Immature Female rat after 3 hour administration of 3 micro Ci (111 kBq) in the absence of 60 microg estradiol; type: ADME, organism-based; summary of the method: as §3
Rattus norvegicus [12] = assay: Biodistribution in uterus / blood of Immature Female rat after 12 hour administration of 3 micro Ci (111 kBq) in the absence of 60 microg estradiol; type: ADME, organism-based
Summary of the method: (§4)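 Same in vivo procedure: immature female Long Evans rats (21–24 days), three to five per group, 3 μCi (111 kBq) tracer i.v. via tail vein in 9% ethanol/saline/1% Tween-80, ± 60 μg estradiol co-injected at 1 h. Uterus %ID/g (gamma counting) divided by blood, or by nontarget organ (muscle, spleen, lungs), %ID/g to give ratios.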

Rattus norvegicus [13] = assay: Biodistribution in blood of Immature Female rat after 12 hour administration of 3 micro Ci (111 kBq) in the absence of 60 microg estradiol; type: ADME, organism-based; summary of the method: as §2
Rattus norvegicus [14] = assay: Biodistribution in blood of Immature Female rat after 1 hr administration of 3 micro Ci (111 kBq) in the absence of 60 microg estradiol; type: ADME, organism-based; summary of the method: as §2
Rattus norvegicus [15] = assay: Biodistribution in lungs of Immature Female rat after 3 hour administration of 3 micro Ci (111 kBq) in the absence of 60 microg estradiol; type: ADME, organism-based, Lung; summary of the method: as §2
Rattus norvegicus [16] = assay: Biodistribution in muscle of Immature Female rat after 1 hr administration of 3 micro Ci (111 kBq) in the presence of (+E2); type: ADME, organism-based, Muscle tissue; summary of the method: as §1
Rattus norvegicus [17] = assay: Biodistribution in spleen of Immature Female rat after 1 hr administration of 3 micro Ci (111 kBq) in the absence of 60 microg estradiol; type: ADME, organism-based; summary of the method: as §1
Rattus norvegicus [18] = assay: Biodistribution in spleen of Immature Female rat after 1 hr administration of 3 micro Ci (111 kBq) in the presence of (+E2); type: ADME, organism-based; summary of the method: as §1
Rattus norvegicus [19] = assay: Biodistribution in uterus / spleen, muscle, lungs of Immature Female rat after 1 hr administration of 3 micro Ci (111 kBq) in the presence of (+E2); type: ADME, organism-based; summary of the method: as §4
Rattus norvegicus [20] = assay: Biodistribution in uterus / spleen, muscle, lungs of Immature Female rat after 5 hour administration of 3 micro Ci (111 kBq) in the absence of 60 microg estradiol; type: ADME, organism-based; summary of the method: as §4
Rattus norvegicus [21] = assay: Biodistribution in kidney of Immature Female rat after 12 hour administration of 3 micro Ci (111 kBq) in the absence of 60 microg estradiol; type: ADME, organism-based; summary of the method: as §2
Rattus norvegicus [22] = assay: Biodistribution in kidney of Immature Female rat after 1 hr administration of 3 micro Ci (111 kBq) in the absence of 60 microg estradiol; type: ADME, organism-based; summary of the method: as §2
Rattus norvegicus [23] = assay: Biodistribution in kidney of Immature Female rat after 1 hr administration of 3 micro Ci (111 kBq) in the presence of (+E2); type: ADME, organism-based; summary of the method: as §2
Rattus norvegicus [24] = assay: Biodistribution in liver of Immature Female rat after 1 hr administration of 3 micro Ci (111 kBq) in the absence of 60 microg estradiol; type: ADME, organism-based; summary of the method: as §2
Rattus norvegicus [25] = assay: Biodistribution in liver of Immature Female rat after 5 hour administration of 3 micro Ci (111 kBq) in the absence of 60 microg estradiol; type: ADME, organism-based; summary of the method: as §2
Rattus norvegicus [26] = assay: Biodistribution in lungs of Immature Female rat after 12 hour administration of 3 micro Ci (111 kBq) in the absence of 60 microg estradiol; type: ADME, organism-based, Lung; summary of the method: as §2
Rattus norvegicus [27] = assay: Biodistribution in lungs of Immature Female rat after 1 hr administration of 3 micro Ci (111 kBq) in the absence of 60 microg estradiol; type: ADME, organism-based, Lung; summary of the method: as §2
Rattus norvegicus [28] = assay: Biodistribution in uterus / blood of Immature Female rat after 1 hr administration of 3 micro Ci (111 kBq) in the presence of (+E2); type: ADME, organism-based; summary of the method: as §4
Rattus norvegicus [29] = assay: Biodistribution in uterus / blood of Immature Female rat after 3 hour administration of 3 micro Ci (111 kBq) in the absence of 60 microg estradiol; type: ADME, organism-based; summary of the method: as §4
Rattus norvegicus [30] = assay: Biodistribution in uterus of Immature Female rat after 1 hr administration of 3 micro Ci (111 kBq) in the absence of 60 microg estradiol; type: ADME, organism-based; summary of the method: as §3
Rattus norvegicus [31] = assay: Biodistribution in uterus of Immature Female rat after 1 hr administration of 3 micro Ci (111 kBq) in the presence of (+E2); type: ADME, organism-based; summary of the method: as §3

Row | ID/g (Rattus norvegicus [1]) [%] | ID/g (Rattus norvegicus [2]) [%] | ID/g (Rattus norvegicus [3]) [%] | ID/g (Rattus norvegicus [4]) [%] | ID/g (Rattus norvegicus [5]) [%] | ID/g (Rattus norvegicus [6]) [%] | ID/g (Rattus norvegicus [7]) [%] | ID/g (Rattus norvegicus [8]) [%] | ID/g (Rattus norvegicus [9]) [%] | ID/g (Rattus norvegicus [10]) [%] | ID/g (Rattus norvegicus [11]) [%] | ID/g (Rattus norvegicus [12]) [%] | ID/g (Rattus norvegicus [13]) [%] | ID/g (Rattus norvegicus [14]) [%] | ID/g (Rattus norvegicus [15]) [%] | ID/g (Rattus norvegicus [16]) [%] | ID/g (Rattus norvegicus [17]) [%] | ID/g (Rattus norvegicus [18]) [%] | ID/g (Rattus norvegicus [19]) [%] | ID/g (Rattus norvegicus [20]) [%] | SMILES | other results
1 | 475 | 61 | 274 | 0.28 | 0.26 | 0.17 | 0.83 | 2.3 | 1.69 | 12.64 | 10.45 | 122.53 | 0.1 | 0.26 | 0.69 | 0.91 | 0.79 | 0.78 | 1.02 | 26.5 | CO[C@H]1C[C@@]2(C)[C@@H](CC[C@@]2(O)/C=C/I)[C@@H]2CCc3c(ccc(O)c3F)[C@H]21 | ID/g (Rattus norvegicus [21]): 0.49%; ID/g (Rattus norvegicus [22]): 2.03%; ID/g (Rattus norvegicus [23]): 1.28%; ID/g (Rattus norvegicus [24]): 3.32%; ID/g (Rattus norvegicus [25]): 2.72%; ID/g (Rattus norvegicus [26]): 0.3%; ID/g (Rattus norvegicus [27]): 1.07%; ID/g (Rattus norvegicus [28]): 3.57%; ID/g (Rattus norvegicus [29]): 44.23%; ID/g (Rattus norvegicus [30]): 8.02%; ID/g (Rattus norvegicus [31]): 1.02%
2 | 1899 | 217 | 1210 | 0.87 | 0.45 | 0.34 | 0.13 | 4.78 | 0.66 | 6.45 | 9.59 | 50.35 | 0.17 | 0.54 | 0.54 | 2.3 | 0.59 | 5.3 | 0.64 | 25.79 | CO[C@H]1C[C@@]2(C)[C@@H](CC[C@@]2(O)/C=C\I)[C@@H]2CCc3cc(O)c(F)cc3[C@H]21 | ID/g (Rattus norvegicus [21]): 0.29%; ID/g (Rattus norvegicus [22]): 1.56%; ID/g (Rattus norvegicus [23]): 2.83%; ID/g (Rattus norvegicus [24]): 2.04%; ID/g (Rattus norvegicus [25]): 1.12%; ID/g (Rattus norvegicus [26]): 0.13%; ID/g (Rattus norvegicus [27]): 0.76%; ID/g (Rattus norvegicus [28]): 1.12%; ID/g (Rattus norvegicus [29]): 21.19%; ID/g (Rattus norvegicus [30]): 8.36%; ID/g (Rattus norvegicus [31]): 0.94%
